Measured values reported in ChEMBL document CHEMBL3108680, “Diversity-oriented synthesis of α-aminophosphonates: a new class of potential anticancer agents” (Eur J Med Chem, 2013).
pIC50: −log10 of the molar value. Calls of active or inactive are those of the source. The calls are words filed in the database; no cut-off is given here.

What was measured:
Assay type in all cases: functional, cell-based
NCI-H23 [1] = experiment: Cytotoxicity against human NCI-H23 cells after 48 hrs by MTT assay; conditions: for pIC50: NCI-H23, 48 h
Outline: (§1)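 Cells seeded at densities suited to their growth and incubated 24 h compound-free. They were then treated 48 h with six 2-fold serial dilutions, top […]. Viability was measured by MTT (added from a 10 mg/ml PBS solution; 4 h, 37 °C), followed by centrifugation, DMSO dissolution and A570. Run thrice in triplicate; mean ± SD, n = 3.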

A549 [2] = experiment: Cytotoxicity against human A549 cells after 48 hrs by MTT assay; conditions: for pIC50: A549, 48 h
Outline: (§2)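 Jurkat and Colo 320DM grown in RPMI 1640 with 10% FBS and 1% ampicillin; A549 in 90% DMEM with 10% FBS. Cells seeded at line-dependent densities, held 24 h compound-free, then exposed 48 h to six 2-fold dilutions (top […]). MTT (10 mg/ml PBS solution) added for 4 h at 37 °C; DMSO-solubilized formazan read at 570 nm. Three runs in triplicate.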

COLO 320DM [3] = experiment: (§3) Cytotoxicity against human COLO320DM cells after 48 hrs by MTT assay; outline: as §2
[4] = as §3; conditions: COLO 320DM; outline: as §2
Jurkat [5] = experiment: Cytotoxicity against human Jurkat cells at 100 uM after 48 hrs by MTT assay
MG-63 [6] = experiment: (§4) Cytotoxicity against human MG63 cells after 48 hrs by MTT assay; outline: as §1
[7] = as §4; conditions: MG-63, 48 h; outline: as §1
Jurkat [8] = experiment: Cytotoxicity against human Jurkat cells after 48 hrs by MTT assay
Outline: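 Cells seeded at line-dependent densities, held 24 h compound-free, then exposed 48 h to six 2-fold dilutions (top […]). MTT (10 mg/ml PBS solution) added for 4 h at 37 °C; DMSO-solubilized formazan read at 570 nm. Three runs in triplicate.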

A549 [9] = experiment: Cytotoxicity against human A549 cells at 500 uM after 48 hrs by MTT assay
NCI-H23 [10] = experiment: Cytotoxicity against human NCI-H23 cells at 500 uM after 48 hrs by MTT assay
Jurkat [11] = experiment: Cytotoxicity against human Jurkat cells at 500 uM after 48 hrs by MTT assay
MG-63 [12] = experiment: Cytotoxicity against human MG63 cells at 500 uM after 48 hrs by MTT assay
COLO 320DM [13] = experiment: Cytotoxicity against human COLO320DM cells at 500 uM after 48 hrs by MTT assay
Jurkat [14] = experiment: Cytotoxicity against human Jurkat cells at 200 uM after 48 hrs by MTT assay
COLO 320DM [15] = experiment: Cytotoxicity against human COLO320DM cells at 200 uM after 48 hrs by MTT assay
A549 [16] = experiment: Cytotoxicity against human A549 cells at 200 uM after 48 hrs by MTT assay
NCI-H23 [17] = experiment: Cytotoxicity against human NCI-H23 cells at 250 uM after 48 hrs by MTT assay
MG-63 [18] = experiment: Cytotoxicity against human MG63 cells at 250 uM after 48 hrs by MTT assay

Row | Structure (SMILES) | inhibition (NCI-H23 [1]) | pIC50 (NCI-H23 [1]) | inhibition (A549 [2]) | pIC50 (A549 [2]) | inhibition (COLO 320DM [3]) | pIC50 [4] | inhibition (MG-63 [6]) | pIC50 [7] | pIC50 (Jurkat [8]) | inhibition (Jurkat [8]) | further results
1 | CCOP(=O)(OCC)C(Nc1ccccc1)c1ccc([N+](=O)[O-])cc1 (stereo unspecified) | Dose-dependent effect | 4.43 | Dose-dependent effect | 4.24 | Dose-dependent effect | 4.38 | Dose-dependent effect | 4.50 | – | – | inhibition (Jurkat [5]): inactive
2 | CCOP(=O)(OCC)C(Nc1c(C)cccc1C)c1ccc2c(c1)OCO2 (stereo unspecified) | Dose-dependent effect | 3.61 | Dose-dependent effect | < 3.30 | Dose-dependent effect | 3.98 | Dose-dependent effect | 3.94 | < 3.30 | Dose-dependent effect | –
3 | O=c1[nH]cc(F)c(=O)[nH]1 [FLUOROURACIL] | – | – | – | – | Dose-dependent effect | 5.70 | – | – | – | – | –
4 | CCCCOP(=O)(OCCCC)C(N[C@@H](C)c1ccccc1)c1ccc2c(c1)OCO2 (stereo partly specified) | – | – | – | – | – | – | – | – | – | – | inhibition (A549 [9]): inactive; inhibition (NCI-H23 [10]): inactive; inhibition (Jurkat [11]): inactive; inhibition (MG-63 [12]): inactive; inhibition (COLO 320DM [13]): inactive
5 | CCOP(=O)(OCC)C(Nc1ccccc1)c1ccc(OC)c(O)c1 (stereo unspecified) | Dose-dependent effect | 4.40 | Dose-dependent effect | 4.20 | Dose-dependent effect | 4.32 | Dose-dependent effect | 4.43 | 4.24 | Dose-dependent effect | –
6 | CCCCOP(=O)(OCCCC)C(Nc1cccc(Cl)c1)c1ccc2c(c1)OCO2 (stereo unspecified) | Dose-dependent effect | 4.11 | Dose-dependent effect | 3.58 | Dose-dependent effect | 4.03 | Dose-dependent effect | 3.97 | < 3.30 | Dose-dependent effect | –
7 | CCCCOP(=O)(OCCCC)C(Nc1cccc(F)c1)c1ccc2c(c1)OCO2 (stereo unspecified) | Dose-dependent effect | 4.02 | Dose-dependent effect | 3.44 | Dose-dependent effect | 4.10 | Dose-dependent effect | 3.91 | < 3.30 | Dose-dependent effect | –
8 | CCCCOP(=O)(OCCCC)C(N[C@H](C)c1ccccc1)c1ccc2c(c1)OCO2 (stereo partly specified) | Dose-dependent effect | 4.54 | Dose-dependent effect | 4.36 | Dose-dependent effect | 4.80 | Dose-dependent effect | 4.87 | 5.40 | Dose-dependent effect | –
9 | CCCCOP(=O)(OCCCC)C(Nc1ccccc1C)c1ccc2c(c1)OCO2 (stereo unspecified) | – | – | – | – | – | – | – | – | < 3.30 | Dose-dependent effect | inhibition (A549 [9]): inactive; inhibition (NCI-H23 [10]): inactive; inhibition (MG-63 [12]): inactive; inhibition (COLO 320DM [13]): inactive
10 | CO[C@@]12[C@H](COC(N)=O)C3=C(C(=O)C(C)=C(N)C3=O)N1C[C@@H]1N[C@@H]12 [MITOMYCIN] | Dose-dependent effect | 5.70 | – | – | – | – | – | – | – | – | –
11 | CC/C(=C(\c1ccccc1)c1ccc(OCCN(C)C)cc1)c1ccccc1 | – | – | – | – | – | – | – | – | – | Dose-dependent effect | –
12 | CCOP(=O)(OCC)C(Nc1ccccc1)c1ccc(OC)cc1 (stereo unspecified) | Dose-dependent effect | 4.27 | – | – | – | – | Dose-dependent effect | 3.98 | – | – | inhibition (Jurkat [14]): inactive; inhibition (COLO 320DM [15]): inactive; inhibition (A549 [16]): inactive
13 | COc1cccc2c1C(=O)c1c(O)c3c(c(O)c1C2=O)C[C@@](O)(C(=O)CO)C[C@@H]3O[C@H]1C[C@H](N)[C@H](O)[C@H](C)O1 [DOXORUBICIN] | – | – | Dose-dependent effect | 5.40 | – | – | Dose-dependent effect | 5.50 | – | – | –
14 | CCOP(=O)(OCC)C(Nc1ccccc1)c1ccc(F)cc1 (stereo unspecified) | – | – | – | – | Dose-dependent effect | 3.80 | – | – | – | – | inhibition (A549 [9]): inactive; inhibition (NCI-H23 [10]): inactive; inhibition (Jurkat [11]): inactive; inhibition (MG-63 [12]): inactive
15 | CCCCOP(=O)(OCCCC)C(Nc1ccc2c(c1)OCO2)c1ccc2c(c1)OCO2 (stereo unspecified) | – | – | Dose-dependent effect | 3.72 | Dose-dependent effect | 4.18 | – | – | 4.10 | Dose-dependent effect | inhibition (NCI-H23 [17]): inactive; inhibition (MG-63 [18]): inactive
16 | CCOP(=O)(OCC)C(Nc1ccccc1O)c1ccc2c(c1)OCO2 (stereo unspecified) | Dose-dependent effect | 3.72 | Dose-dependent effect | 3.56 | Dose-dependent effect | 4.10 | Dose-dependent effect | 3.94 | < 3.30 | Dose-dependent effect | –
17 | O=P(Oc1ccccc1)(Oc1ccccc1)C(Nc1cccc(F)c1)c1ccc2c(c1)OCO2 (stereo unspecified) | Dose-dependent effect | 4.32 | – | – | – | – | – | – | 3.31 | Dose-dependent effect | inhibition (A549 [9]): inactive; inhibition (MG-63 [12]): inactive; inhibition (COLO 320DM [13]): inactive
18 | CCOP(=O)(OCC)C(Nc1ccccc1)c1ccc2c(c1)OCO2 (stereo unspecified) | Dose-dependent effect | 4.18 | Dose-dependent effect | 3.87 | Dose-dependent effect | 4.04 | Dose-dependent effect | 4.16 | < 3.30 | Dose-dependent effect | –
19 | CCOP(=O)(OCC)C(Nc1ccccc1)c1ccc(OC)c(OC)c1 (stereo unspecified) | Dose-dependent effect | 4.40 | Dose-dependent effect | 4.13 | Dose-dependent effect | 4.44 | Dose-dependent effect | 4.47 | – | – | inhibition (Jurkat [5]): inactive
